Activity calls are given as the source filed them. The rule behind the calls is not given here.
Experiments:
[1] = tested on: HepG2; experiment: Cytotoxicity against human HepG2 cells assessed as cellular ATP content after 48 hrs by CellTiter-Glo assay; format: cell-based; settings: HepG2, 48 h
Procedure, shortened: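 HepG2 cells exposed to compound; viability read as cellular ATP by luciferase-coupled CellTiter-Glo.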

[2] = tested on: Bacillus subtilis; experiment: Inhibition of Bacillus subtilis Sfp-PPTase using CoA/apo-ACP as substrate preincubated for 10 mins followed by substrate addition measured after 30 mins by PAGE analysis
Procedure, shortened: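 Compound in DMSO added to Sfp at 26.6 nM (in a 1.33× enzyme solution) in HEPES-Na pH 7.6 with MgCl2, NP-40 and BSA, and held 10 min. Reaction started with rhodamine-CoA and apo-actinorhodin-ACP, each 50 μM in a 4× substrate solution. After 30 min at room temperature, quenched with urea/EDTA and resolved by native 20% PAGE.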

[3] = tested on: Bacillus subtilis; experiment: Antibacterial activity against Bacillus subtilis HM489 assessed as cellular ATP content after 5 hrs by BacTiter-Glo assay; format: functional, organism-based; settings: HM489, 5 h
[4] = Inhibition of Bacillus subtilis AcpS-PPTase using rhodamine-CoA/BHQ-2-YbbR as substrate preincubated for 15 mins followed by substrate addition by HTS assay
Procedure, shortened: (§1)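 AcpS-PPTase at 100 nM final in 50 mM HEPES-Na pH 7.6, 10 mM MgCl2, 0.01% Nonidet P-40, 0.01% BSA; compound preincubated 15 min at room temperature, then rhodamine-CoA (5 μM final) and BHQ-2-YbbR (12.5 μM final) added. Fluorescence read (525 ex/598 em) at start and after 60 min; difference gives rate.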

[5] = tested on: Bacillus subtilis; experiment: Reversible inhibition of Bacillus subtilis Sfp-PPTase using rhodamine-CoA/FITC-YbbR as substrate assessed as residual enzyme activity at IC90 preincubated for 30 mins followed by 100 fold dilution and addition of substrate by fluorescence assay
[6] = Inhibition of Bacillus subtilis Sfp-PPTase using rhodamine-CoA/BHQ-2-YbbR as substrate preincubated for 15 mins followed by substrate addition by HTS assay
[7] = tested on: Bacillus subtilis; experiment: Inhibition of Bacillus subtilis AcpS-PPTase
Procedure, shortened: (§2)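 qHTS fluorescence assay in 50 mM HEPES-Na pH 7.6, 10 mM MgCl2, 0.01% NP-40, 0.01% BSA. Final enzyme 15 nM Sfp or 100 nM AcpS. Enzyme preincubated with compound 15 min at room temperature, then rhodamine-CoA 5 μM and BHQ-2-YbbR 12.5 μM (final) added. Fluorescence (525 ex/598 em) read at start and after 30 min (Sfp) or 60 min (AcpS); the difference gives the rate. Eight concentrations from 3.6 nM to 114 μM, run in triplicate.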

[8] = Non-competitive inhibition of Bacillus subtilis Sfp-PPTase using CoA/ActACP as substrate preincubated for 10 mins followed by substrate addition measured after 30 mins by HPLC analysis
[9] = tested on: Bacillus subtilis; experiment: Inhibition of Bacillus subtilis Sfp-PPTase; procedure, shortened: as §2
[10] = target: T1, L-aminoadipate-semialdehyde dehydrogenase-phosphopantetheinyl transferase (Homo sapiens) (UniProt Q9NRN7); experiment: Inhibition of human PPTase up to 125 uM by gel-based fluorescence assay
T1 sequence (whole entry): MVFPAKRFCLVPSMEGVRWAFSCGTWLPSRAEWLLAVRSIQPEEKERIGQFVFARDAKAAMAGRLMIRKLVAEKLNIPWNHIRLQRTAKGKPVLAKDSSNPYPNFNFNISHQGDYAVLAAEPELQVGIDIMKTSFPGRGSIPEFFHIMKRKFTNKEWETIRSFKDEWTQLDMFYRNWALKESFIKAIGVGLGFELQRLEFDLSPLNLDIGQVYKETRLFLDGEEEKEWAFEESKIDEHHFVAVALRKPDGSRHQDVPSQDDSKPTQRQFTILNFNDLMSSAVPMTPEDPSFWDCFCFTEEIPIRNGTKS

[11] = Inhibition of AcpS-PPTase (unknown origin); procedure, shortened: as §1
[12] = tested on: Bacillus subtilis; experiment: Antibacterial activity against Bacillus subtilis 168 assessed as growth inhibition after 16 to 20 hrs by resazurin dye-based assay; format: functional; settings: subsp. subtilis str. 168
Procedure, shortened: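 Broth microdilution. Test article from 1 μL DMSO in 50 μL cation-adjusted Mueller Hinton II (bacteria) or RPMI 1640 (fungi), plus ~1×10^3 cfu inoculum in the same medium. Incubated 16–20 h at 30–37 °C (48 h for fungi). MIC scored visually as the first well without growth; resazurin added for imaging.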

[13] = tested on: Bacillus subtilis; experiment: Antibacterial activity against Bacillus subtilis 168 assessed as disruption of cell membrane integrity at 10 times MIC after 15 mins by Syto9/propidium iodide staining-based BacLight LIVE/DEAD microscopic analysis; format: functional, organism-based; settings: subsp. subtilis str. 168
[14] = tested on: Staphylococcus aureus; experiment: Antibacterial activity against Staphylococcus aureus BK2395 in Swiss Webster mouse septicemia model assessed as increase in survival at 50 mg/kg, ip administered 4 to 48 hrs measured 3 times daily for 14 days; format: functional, organism-based; design: dose 50 mg/kg
[15] = tested on: Liver microsome; experiment: Drug metabolism in human liver microsomes assessed as GSH adduct formation at 50 uM after 60 mins by LC-MS/MS analysis in presence of NADPH; format: ADME; settings: 1 h

| Compound | IC50 [6] [µM] | also measured |
| --- | --- | --- |
| Cc1ccnc(NC(=S)N2CCN(c3cccc(C(F)(F)F)c3)CC2)c1 | 0.78 | IC50 [1]: 14 µM; inhibition [2]: Dose-dependent effect; IC50 [3]: 9.8 µM; IC50 [4]: 4.6 µM; inhibition [5]: Active; inhibition [7]: Active; IC50 [8]: 0.3 µM; inhibition [9]: Active |
| Cc1ccnc(NC(=S)N2CCC(Nc3cccc(C(F)(F)F)c3)CC2)c1 | 0.81 | IC50 [1]: ≥ 114 µM; IC50 [3]: 13.2 µM; IC50 [4]: 12.9 µM |
| Cc1cc(C)nc(N/C(=N/C#N)N2CCN(c3cccc(C(F)(F)F)c3)CC2)c1 | ≥ 114 | – |
| Cc1cccc(NC(=S)N2CCN(c3cccc(C(F)(F)F)c3)CC2)c1 | ≥ 114 | – |
| Cc1ccnc(NC(=S)N2CC3CN(c4cccc(C(F)(F)F)c4)CC3C2)c1 (configuration not stated) | 0.73 | – |
| Cc1ccnc(N(C)C(=S)N2CCN(c3cccc(C(F)(F)F)c3)CC2)c1 | ≥ 114 | – |
| Cc1ccnc(C(=S)N2CCN(c3cccc(C(F)(F)F)c3)CC2)c1 | ≥ 114 | – |
| C/N=c1\nc(-c2ccccc2)n(-c2ccccc2)s1 | – | inhibition [10]: Active |
| Cc1ccnc(CC(=S)N2CCN(c3cccc(C(F)(F)F)c3)CC2)c1 | 5.76 | – |
| CSC(Cc1ccc(Cl)cc1)C(=O)Nc1ccc(Cl)cc1C(=O)O (configuration not stated) | – | IC50 [11]: 1.4 µM |
| FC(F)(F)c1cccc(N2CCN(C(=S)Nc3ccc4ccccc4n3)CC2)c1 | 1.5 | – |
| Cc1cc(C)nc(NC(=S)N2CCN(c3cc(C#N)cc(C#N)c3)CC2)c1 | 0.65 | – |
| Cc1cc(C)nc(NC(=S)N2CCN(c3ccc(Cl)c(Cl)c3Cl)CC2)c1 | 0.73 | – |
| Cc1ccnc(NC(=N)N2CCN(c3cccc(C(F)(F)F)c3)CC2)c1 | ≥ 114 | – |
| Cc1ccnc(NC(=S)N2CCN(c3cccc(C(F)(F)F)c3)C2)c1 | 0.81 | – |
| COC(=O)c1ccnc(NC(=S)N2CCN(c3cccc(C(F)(F)F)c3)CC2)c1 | 11.5 | – |
| FC(F)(F)c1cccc(N2CCN(C(=S)Nc3cc(C(F)(F)F)ccn3)CC2)c1 | ≥ 114 | – |
| Cc1ccnc(NC(=S)N2CCN(c3ccc(C(F)(F)F)cc3)CC2)c1 | 1 | – |
| FC(F)(F)c1cccc(N2CCN(C(=S)Nc3ccncc3)CC2)c1 | ≥ 114 | – |
| Cc1cc(C)nc(NC(=S)N2CCN(c3cc(C(F)(F)F)cc(C(F)(F)F)c3)CC2)c1 | 0.51 | – |

| Compound | IC50 [6] [µM] | also measured |
| --- | --- | --- |
| Cc1cc(C)nc(NC(=S)N2CCN(c3cccc(S(C)(=O)=O)c3)CC2)c1 | 2.9 | – |
| Cc1cc(C)nc(NC(=S)N2CCN(S(=O)(=O)c3cccc(C(F)(F)F)c3)CC2)c1 | 0.81 | – |
| Cetyltrimethylammonium bromide | – | growth inhibition (GI) [12]: Active; Activity [13]: Active |
| Cc1ccnc(NC(=S)Nc2cccc(C(F)(F)F)c2)c1 | 22.9 | – |
| O=C(N[C@H](CO)[C@H](O)c1ccc([N+](=O)[O-])cc1)C(Cl)Cl | – | growth inhibition (GI) [12]: Active; Activity [13]: inactive |
| Cc1cc(C)nc(NC(=S)N2CCN(c3nnc(C(F)(F)F)s3)CC2)c1 | 1.6 | – |
| COc1cccc(NC(=S)N2CCN(c3cccc(C(F)(F)F)c3)CC2)n1 | 1.5 | – |
| Cc1ccnc(NC(=S)NC2CCN(c3cccc(C(F)(F)F)c3)CC2)c1 | ≥ 114 | – |
| Cc1cc(C)nc(NC(=S)N2CCN(c3cccc(C#N)c3)CC2)c1 | 1.6 | – |
| FC(F)(F)c1cccc(N2CCN(C(=S)Nc3ccc4cccnc4n3)CC2)c1 | 1 | – |
| Cc1cc(C)cc(N2CCN(C(=S)Nc3cc(C)cc(C)n3)CC2)c1 | 1.6 | – |
| Cc1ccnc(NC(=S)N2CCCN(c3cccc(C(F)(F)F)c3)CC2)c1 | 1.6 | – |
| Cc1cc(C)nc(NC(=C(C#N)C#N)N2CCN(c3cccc(C(F)(F)F)c3)CC2)c1 | ≥ 114 | – |
| COc1ccnc(NC(=S)N2CCN(c3cccc(C(F)(F)F)c3)CC2)c1 | 1.2 | – |
| Cc1ccnc(NC(=S)N2CCN(C)CC2)c1 | 6.5 | – |
| Cc1ccnc(NC(=S)N2CCN(c3cccc(N(C)C)c3)CC2)c1 | 5.8 | – |
| Cc1cc(C)nc(NC(=S)N2CCN(c3ccc(Cl)cc3Cl)CC2)c1 | 1 | – |
| Cc1ccnc(NC(=S)N2CCN(c3ccccc3C(F)(F)F)CC2)c1 | 0.61 | IC50 [1]: ≥ 114 µM; IC50 [3]: 9.4 µM; IC50 [4]: 10.2 µM |
| Cc1ccnc(NC(=S)NCCNc2cccc(C(F)(F)F)c2)c1 | ≥ 114 | – |
| CN[C@H](CC(C)C)C(=O)N[C@H]1C(=O)N[C@@H](CC(N)=O)C(=O)N[C@H]2C(=O)N[C@H]3C(=O)N[C@H](C(=O)N[C@H](C(=O)O)c4cc(O)cc(O)c4-c4cc3ccc4O)[C@H](O)c3ccc(c(Cl)c3)Oc3cc2cc(c3O[C@@H]2O[C@H](CO)[C@@H](O)[C@H](O)[C@H]2O[C@H]2C[C@](C)(N)[C@H](O)[C@H](C)O2)Oc2ccc(cc2Cl)[C@H]1O | – | Activity [14]: Active |

| Compound | IC50 [6] [µM] | also measured |
| --- | --- | --- |
| Cc1cc(C)nc(NC(=S)N2CCN(c3cc(F)cc(F)c3)CC2)c1 | 1.3 | – |
| Cc1ccnc(NC(=S)NC2CN(c3cccc(C(F)(F)F)c3)C2)c1 | ≥ 114 | – |
| Cc1cc(C)nc(NC(=S)N2CCNCC2)c1 | 14.5 | – |
| Cc1cc(C)nc(Nc2nnc(N3CCN(c4cccc(C(F)(F)F)c4)CC3)s2)c1 | ≥ 114 | – |
| Cc1ccnc(NC(=O)N2CCN(c3cccc(C(F)(F)F)c3)CC2)c1 | ≥ 114 | IC50 [1]: 7 µM; IC50 [3]: ≥ 114 µM; IC50 [4]: ≥ 114 µM |
| Cc1cc(C)nc(NC(=S)N2CCN(c3cc(Cl)c(Cl)c(Cl)c3)CC2)c1 | 0.29 | – |
| COc1cc(OC)cc(N2CCN(C(=S)Nc3cc(C)cc(C)n3)CC2)c1 | 2 | – |
| Cc1cc(C)nc(NC(=S)N2CCN(c3ccc(C(F)(F)F)cn3)CC2)c1 | – | IC50 [1]: 15.8 µM; IC50 [3]: 13.2 µM; IC50 [4]: 16.2 µM |
| Cc1cc(C)nc(NC(=S)N2CCN(c3cc(Cl)cc(Cl)c3)CC2)c1 | 0.85 | – |
| Cc1cc(C)nc(NC(=S)N2CCN(c3ccc(Cl)cc3C(F)(F)F)CC2)c1 | 0.58 | IC50 [1]: ≥ 114 µM; IC50 [3]: 18.6 µM; IC50 [4]: 10.2 µM; Drug metabolism [15]: Not Active |
| Cc1ccnc(NC(=S)NCCN(C)c2cccc(C(F)(F)F)c2)c1 | ≥ 114 | – |
| Cc1cc(C)nc(NC(=S)N2CCN(c3ccc(Cl)c(Cl)c3)CC2)c1 | 0.91 | – |
| FC(F)(F)c1cccc(N2CCN(C(=S)Nc3ccccn3)CC2)c1 | 0.91 | – |
| Cc1cc(C)nc(NC(=S)N2CCN(c3ncc(C(F)(F)F)cc3Cl)CC2)c1 | 0.86 | IC50 [1]: 30 µM; IC50 [3]: 36.2 µM; IC50 [4]: 18.6 µM |
| Cc1cc(C)nc(NC(=S)N2CCN(c3cccc(C(F)(F)F)c3)CC2)c1 | 0.51 | – |
| Cc1cc(C)nc(NC(=S)N2CCN(c3cccc(Cl)c3Cl)CC2)c1 | 1.6 | – |
| Nc1ncnc2c1ncn2[C@@H]1O[C@H](COP(=O)(O)O)[C@@H](OP(=O)(O)O)[C@H]1O | – | inhibition [10]: Active |
| Cc1ccnc(NC(=S)N2CCN(c3cccc(C(F)(F)F)c3)C[C@@H]2C)c1 | 11.5 | – |
| Cc1cc(C)nc(NC(=S)N2CCN(Cc3cccc(C(F)(F)F)c3)CC2)c1 | 11.5 | – |
